Laboratory results reported in ChEMBL document CHEMBL3046065, “Metabolites of the fungistatic agent 2β-methoxyclovan-9α-ol by Macrophomina phaseolina” (J Agric Food Chem, 2011).

Columns and labels:
Botrytis cinerea = assay: Antifungal activity against Botryotinia fuckeliana KUCC 869 assessed as growth inhibition at 200 ug/ml at 27 to 29 degC after 7 days by agar tube dilution method; format: functional; details: KUCC 869, 168 h, read-out: GI
Procedure, shortened: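 Agar tube dilution against B. cinerea isolated from infected strawberries. Compounds were taken from 1 mg/mL DMSO stocks into unsolidified Sabouraud agar at 200 μg/mL final. The agar was set as slants and inoculated with 4 mm plugs from 7-day-old culture, then incubated 7 days at 27–29 °C. Linear growth (mm) was measured and % inhibition calculated against control. Miconazole served as standard.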

Macrophomina phaseolina [1] = assay: Drug metabolism in Macrophomina phaseolina KUCC 730 assessed as transformation to oxidative metabolite, clovan-2-beta, 9-beta, 13-triol at 600 mg at 29 degC after 6 days by TLC analysis; format: ADME, organism-based; details: in vivo, 144 h
Procedure, shortened: (§1)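 Fungus kept on Sabouraud dextrose agar slants at 4 °C. Medium per 3 L water: glucose 30 g, peptone 15 g, yeast extract 15 g, KH2PO4 15 g, NaCl 15 g, glycerol 30 mL. Adjusted to pH 7.0 and autoclaved. Substrate in acetone, 20 mg per 100 mL flask, added to 24 h stage II cultures. Shaken at 200 rpm, 29 °C, 6 days. Daily TLC monitoring. Substrate-only and fungus-only controls were run.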

Macrophomina phaseolina [2] = assay: Drug metabolism in Macrophomina phaseolina KUCC 730 assessed as transformation to oxidative metabolite, 2-beta-methoxyclovan-9-alpha-13-diol at 600 mg at 29 degC after 6 days by TLC analysis; format: ADME, organism-based; details: in vivo, 144 h; procedure, shortened: as §1
Macrophomina phaseolina [3] = assay: Drug metabolism in Macrophomina phaseolina KUCC 730 assessed as transformation to oxidative metabolite, clovan-2-beta, 13-diol-9-one at 600 mg at 29 degC after 6 days by TLC analysis; format: ADME, organism-based; details: in vivo, 144 h; procedure, shortened: as §1
Macrophomina phaseolina [4] = assay: Drug metabolism in Macrophomina phaseolina KUCC 730 assessed as transformation to oxidative metabolite, clovan-2-beta, 9-alpha-diol at 600 mg at 29 degC after 6 days by TLC analysis; format: ADME, organism-based; details: in vivo, 144 h; procedure, shortened: as §1
Macrophomina phaseolina [5] = assay: Drug metabolism in Macrophomina phaseolina KUCC 730 assessed as transformation to oxidative metabolite, clovan-2-beta, 9-beta-diol at 600 mg at 29 degC after 6 days by TLC analysis; format: ADME, organism-based; details: in vivo, 144 h; procedure, shortened: as §1
Macrophomina phaseolina [6] = assay: Drug metabolism in Macrophomina phaseolina KUCC 730 assessed as transformation to oxidative metabolite, 2-beta-methoxyclovan-9-one at 600 mg at 29 degC after 6 days by TLC analysis; format: ADME, organism-based; details: in vivo, 144 h; procedure, shortened: as §1

| SMILES | inhibition of growth at 200 µg/mL (Botrytis cinerea) [%] | also measured |
| --- | --- | --- |
| CO[C@H]1CC(C)(C)[C@@H]2CC[C@@]3(C)C[C@]12CCC3=O | 71 |  |
| CO[C@H]1C[C@@](C)(CO)[C@@H]2CC[C@@]3(C)C[C@]12CC[C@H]3O | 17 |  |
| CC1(C)C[C@H](O)[C@]23CC[C@@H](O)[C@@](C)(CC[C@@H]12)C3 [CLOVANEDIOL] | 59 |  |
| C[C@@]12CC[C@H]3[C@](C)(CO)C[C@H](O)[C@@]3(CC[C@@H]1O)C2 | 11 |  |
| CC1(C)C[C@H](O)[C@]23CC[C@H](O)[C@@](C)(CC[C@@H]12)C3 | 32 |  |
| CO[C@H]1CC(C)(C)[C@@H]2CC[C@@]3(C)C[C@]12CC[C@H]3O [2BETA-METHOXYCLOVAN-9ALPHA-OL] | 81 | Drug metabolism (Macrophomina phaseolina [1]): Active; Drug metabolism (Macrophomina phaseolina [2]): Active; Drug metabolism (Macrophomina phaseolina [3]): Active; Drug metabolism (Macrophomina phaseolina [4]): Active; Drug metabolism (Macrophomina phaseolina [5]): Active; Drug metabolism (Macrophomina phaseolina [6]): Active |
| C[C@@]12CC[C@H]3[C@](C)(CO)C[C@H](O)[C@@]3(CCC1=O)C2 | 8 |  |
